{
  "source": "ChEMBL document CHEMBL4616722",
  "about": "“Discovery of Novel PDEδ Degraders for the Treatment of KRAS Mutant Colorectal Cancer” (J Med Chem, 2020)",
  "key": {"SW480 [1]": {"test_system": "SW480", "assay": "Antiproliferative activity against human SW480 cells incubated for 72 hrs by CCK8 assay", "details": "SW480, 72 h"}, "HCT-116": {"test_system": "HCT-116", "assay": "Antiproliferative activity against human HCT116 cells incubated for 72 hrs by CCK8 assay", "details": "HCT-116, 72 h"}, "[2]": {"assay": "Toxicity in BALB/C nude mouse xenografted with human SW480 cells assessed as induction of body weight loss at 50 mg/kg, ip dosed once daily for 12 consecutive days", "format": "organism-based", "details": "in vivo", "procedure,_shortened": "(§1)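 SW480 xenografts in nude mice, dosed intraperitoneally once a day for 12 consecutive days and compared with a vehicle group. Tumor growth followed over time and expressed as TGI, with data as mean ± standard deviation and significance by P value. Body weight and adverse effects were monitored throughout the study.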"}, "SW480 [3]": {"test_system": "SW480", "assay": "Antitumor activity against human SW480 cells xenografted in BALB/C nude mouse assessed as tumor growth inhibition at 50 mg/kg, ip dosed once daily for 12 consecutive days relative to control", "format": "functional", "details": "read-out: TGI", "procedure,_shortened": "as §1"}, "[4]": {"assay": "Toxicity in BALB/C nude mouse xenografted with human SW480 cells assessed as induction of adverse effects at 50 mg/kg, ip dosed once daily for 12 consecutive days", "format": "organism-based", "details": "in vivo", "procedure,_shortened": "as §1"}, "SW480 [5]": {"test_system": "SW480", "assay": "Induction of apoptosis in human SW480 cells assessed as early apoptotic cells level at 40 uM incubated for 24 hrs by propidium iode and annexin V-FITC staining based flow cytometry (reference value: 1.76%)", "format": "functional"}, "SW480 [6]": {"test_system": "SW480", "assay": "Induction of apoptosis in human SW480 cells assessed as necrotic cells level at 40 uM incubated for 24 hrs by propidium iode and annexin V-FITC staining based flow cytometry (reference value: 2.79%)", "format": "functional"}, "SW480 [7]": {"test_system": "SW480", "assay": "Induction of apoptosis in human SW480 cells assessed as late apoptotic cells level at 40 uM incubated for 24 hrs by propidium iode and annexin V-FITC staining based flow cytometry (reference value: 4.46%)", "format": "functional"}, "Mus musculus [8]": {"test_system": "Mus musculus", "assay": "In-vivo protac activity at cereblon/PDE6D in BALB/C nude mouse xenografted with human SW480 cells assessed as decrease in PDEdelta level at 50 mg/kg, ip dosed once daily for 12 consecutive days by immunofluorescence assay", "format": "functional, organism-based", "procedure,_shortened": "(§2)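 Tumor tissue from SW480-transplanted nude mice analysed by immunofluorescence for PDEδ, RAS and p-Akt protein expression.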"}, "MIA PaCa-2": {"test_system": "MIA PaCa-2", "assay": "Antiproliferative activity against human MIAPaCa2 cells incubated for 72 hrs by CCK8 assay", "format": "functional, cell-based"}, "SW480 [9]": {"test_system": "SW480", "assay": "Induction of apoptosis in human SW480 cells assessed as early apoptotic cells level at 20 uM incubated for 24 hrs by propidium iode and annexin V-FITC staining based flow cytometry (reference value: 1.76%)", "format": "functional"}, "[10]": {"assay": "Permeability in human Caco2 cells", "format": "ADME, cell-based", "details": "caco-2"}, "Mus musculus [11]": {"test_system": "Mus musculus", "assay": "In-vivo protac activity at cereblon/PDE6D in BALB/C nude mouse xenografted with human SW480 cells assessed as decrease in p-Akt level at 50 mg/kg, ip dosed once daily for 12 consecutive days by immunofluorescence assay", "format": "functional, organism-based", "procedure,_shortened": "as §2"}, "[12]": {"assay": "Tmax in Sprague-Dawley rat at 50 mg/kg, ip measured after 0.083 to 24 hrs by LC-MS/MS analysis", "format": "ADME, organism-based", "details": "in vivo", "procedure,_shortened": "(§3)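 Rats given the compound intraperitoneally at 50 mg/kg, with drug levels measured in plasma over time. The concentration–time profile gave half-life, Cmax and AUC.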"}, "SW480 [13]": {"test_system": "SW480", "assay": "Induction of apoptosis in human SW480 cells assessed as late apoptotic cells level at 20 uM incubated for 24 hrs by propidium iode and annexin V-FITC staining based flow cytometry (reference value: 4.46%)", "format": "functional"}, "[14]": {"assay": "Half life in Sprague-Dawley rat at 50 mg/kg, ip measured after 0.083 to 24 hrs by LC-MS/MS analysis", "format": "ADME, organism-based", "details": "in vivo", "procedure,_shortened": "as §3"}, "[15]": {"assay": "AUC (0 to infinity) in Sprague-Dawley rat at 50 mg/kg, ip measured after 0.083 to 24 hrs by LC-MS/MS analysis", "format": "ADME, organism-based", "set-up": "dose 50 mg/kg, route intraperitoneal, time infinity", "details": "in vivo", "procedure,_shortened": "as §3"}, "SW480 [16]": {"test_system": "SW480", "assay": "Antiproliferative activity against human SW480 cells incubated for 72 hrs in presence of 30 uM pomalidomide by CCK8 assay", "details": "SW480, 72 h"}, "[17]": {"assay": "Clearance in Sprague-Dawley rat at 50 mg/kg, ip measured after 0.083 to 24 hrs by LC-MS/MS analysis", "format": "ADME, organism-based", "details": "in vivo", "procedure,_shortened": "as §3"}, "[18]": {"assay": "Cmax in Sprague-Dawley rat at 50 mg/kg, ip measured after 0.083 to 24 hrs by LC-MS/MS analysis", "format": "ADME, organism-based", "set-up": "dose 50 mg/kg, route intraperitoneal", "details": "in vivo", "procedure,_shortened": "as §3"}, "SW480 [19]": {"test_system": "SW480", "assay": "Induction of apoptosis in human SW480 cells assessed as necrotic cells level at 20 uM incubated for 24 hrs by propidium iode and annexin V-FITC staining based flow cytometry (reference value: 2.79%)", "format": "functional"}},
  "note": "Activity calls are given as the source filed them. The calls are words filed in the database; no cut-off is given here.",
  "data": [
    {"compound": "Cc1ccc(-n2nc3c(=O)n(CCCC(=O)NCCCCCCCCNc4ccc5c(c4)C(=O)N(C4CCC(=O)NC4=O)C5=O)nc(C)c3c2C)cc1", "note": "(stereo unspecified)", "values": [
      {"measurement": "IC50", "setting": "SW480 [1]", "value": 7, "unit": "µM"}
    ]},
    {"compound": "Cc1ccc(-n2nc3c(=O)n(CCCC(=O)NCCCCCCCNc4cccc5c4C(=O)N(C4CCC(=O)NC4=O)C5=O)nc(C)c3c2C)cc1", "note": "(stereo unspecified)", "values": [
      {"measurement": "IC50", "setting": "SW480 [1]", "value": 12, "unit": "µM"},
      {"measurement": "IC50", "setting": "HCT-116", "value": 20, "unit": "µM"}
    ]},
    {"compound": "Cc1ccc(-n2nc3c(=O)n(CCCC(=O)NCCCCCNc4cccc5c4C(=O)N(C4CCC(=O)NC4=O)C5=O)nc(C)c3c2C)cc1", "note": "(stereo unspecified)", "values": [
      {"measurement": "IC50", "setting": "SW480 [1]", "value": 17, "unit": "µM"},
      {"measurement": "IC50", "setting": "HCT-116", "value": 32, "unit": "µM"}
    ]},
    {"compound": "Cc1ccc(-n2nc3c(=O)n(CCCC(=O)NCC(C)c4ccccc4)nc(C)c3c2C)cc1", "note": "(stereo unspecified)", "values": [
      {"measurement": "Activity", "setting": "[2]", "value": "Non-Toxic"},
      {"measurement": "inhibition in vivo at 50 mg/kg", "setting": "SW480 [3]", "value": 24, "unit": "%"},
      {"measurement": "Activity", "setting": "[4]", "value": "Non-Toxic"},
      {"measurement": "Activity", "setting": "SW480 [5]", "value": 2.49, "unit": "%"},
      {"measurement": "Activity", "setting": "SW480 [6]", "value": 2.44, "unit": "%"},
      {"measurement": "Activity", "setting": "SW480 [7]", "value": 8.61, "unit": "%"},
      {"measurement": "Activity", "setting": "Mus musculus [8]", "value": "inactive"},
      {"measurement": "IC50", "setting": "SW480 [1]", "value": 56, "unit": "µM"},
      {"measurement": "IC50", "setting": "HCT-116", "value": 74, "unit": "µM"}
    ]},
    {"compound": "Cc1ccc(-n2nc3c(=O)n(CCCC(=O)NCCCCCCNc4cccc5c4C(=O)N(C4CCC(=O)NC4=O)C5=O)nc(C)c3c2C)cc1", "note": "(stereo unspecified)", "values": [
      {"measurement": "IC50", "setting": "SW480 [1]", "value": 15, "unit": "µM"},
      {"measurement": "IC50", "setting": "HCT-116", "value": 19, "unit": "µM"}
    ]},
    {"compound": "Cc1ccc(-n2nc3c(=O)n(CCCC(=O)NCCCNc4cccc5c4C(=O)N(C4CCC(=O)NC4=O)C5=O)nc(C)c3c2C)cc1", "note": "(stereo unspecified)", "values": [
      {"measurement": "IC50", "setting": "SW480 [1]", "value": 81, "unit": "µM"},
      {"measurement": "IC50", "setting": "HCT-116", "value": 68, "unit": "µM"}
    ]},
    {"compound": "Cc1ccc(-n2nc3c(=O)n(CCCC(=O)NCCCCCCCCNc4cccc5c4C(=O)N(C4CCC(=O)NC4=O)C5=O)nc(C)c3c2C)cc1", "note": "(stereo unspecified)", "values": [
      {"measurement": "Activity", "setting": "MIA PaCa-2", "value": "Active"},
      {"measurement": "Activity", "setting": "[2]", "value": "Non-Toxic"},
      {"measurement": "Activity", "setting": "SW480 [9]", "value": 36.25, "unit": "%"},
      {"measurement": "permeability", "setting": "[10]", "value": "Impermeable"},
      {"measurement": "inhibition in vivo at 50 mg/kg", "setting": "SW480 [3]", "value": 43, "unit": "%"},
      {"measurement": "Activity", "setting": "Mus musculus [11]", "value": "Active"},
      {"measurement": "Activity", "setting": "[4]", "value": "Non-Toxic"},
      {"measurement": "Tmax", "setting": "[12]", "value": 1.67, "unit": "h"},
      {"measurement": "Activity", "setting": "SW480 [5]", "value": 62.58, "unit": "%"},
      {"measurement": "Activity", "setting": "SW480 [6]", "value": 0.37, "unit": "%"},
      {"measurement": "Activity", "setting": "SW480 [7]", "value": 2.95, "unit": "%"},
      {"measurement": "Activity", "setting": "Mus musculus [8]", "value": "Active"},
      {"measurement": "Activity", "setting": "SW480 [13]", "value": 2.06, "unit": "%"},
      {"measurement": "IC50", "setting": "SW480 [1]", "value": 8, "unit": "µM"},
      {"measurement": "half-life", "setting": "[14]", "value": 5.11, "unit": "h"},
      {"measurement": "IC50", "setting": "HCT-116", "value": 8, "unit": "µM"},
      {"measurement": "AUC(0-inf)", "setting": "[15]", "value": 4710, "unit": "ng·h/mL"},
      {"measurement": "IC50", "setting": "SW480 [16]", "value": 71, "unit": "µM"},
      {"measurement": "CL/F", "setting": "[17]", "value": 179, "unit": "mL/min/kg"},
      {"measurement": "Cmax", "setting": "[18]", "value": 564, "unit": "ng/mL"},
      {"measurement": "Activity", "setting": "SW480 [19]", "value": 0.9, "unit": "%"}
    ]},
    {"compound": "Cc1ccc(-n2nc3c(=O)n(CCCC(=O)NCCCOCCOCCOCCCNc4cccc5c4C(=O)N(C4CCC(=O)NC4=O)C5=O)nc(C)c3c2C)cc1", "note": "(stereo unspecified)", "values": [
      {"measurement": "IC50", "setting": "SW480 [1]", "value": 26, "unit": "µM"},
      {"measurement": "IC50", "setting": "HCT-116", "value": 23, "unit": "µM"}
    ]},
    {"compound": "Cc1ccc(-n2nc3c(=O)n(CCCC(=O)NCCCCNc4cccc5c4C(=O)N(C4CCC(=O)NC4=O)C5=O)nc(C)c3c2C)cc1", "note": "(stereo unspecified)", "values": [
      {"measurement": "IC50", "setting": "SW480 [1]", "value": 76, "unit": "µM"},
      {"measurement": "IC50", "setting": "HCT-116", "value": 51, "unit": "µM"}
    ]},
    {"compound": "Cc1ccc(-n2nc3c(=O)n(CCCC(=O)NCCCCCCCCNc4cccc5c4C(=O)N(C4CCC(=O)N(C)C4=O)C5=O)nc(C)c3c2C)cc1", "note": "(stereo unspecified)", "values": [
      {"measurement": "IC50", "setting": "SW480 [1]", "value": 70, "unit": "µM"}
    ]},
    {"compound": "Cc1ccc(-n2nc3c(=O)n(CCCC(=O)NCCOCCOCCNc4cccc5c4C(=O)N(C4CCC(=O)NC4=O)C5=O)nc(C)c3c2C)cc1", "note": "(stereo unspecified)", "values": [
      {"measurement": "IC50", "setting": "SW480 [1]", "value": 58, "unit": "µM"},
      {"measurement": "IC50", "setting": "HCT-116", "value": 25, "unit": "µM"}
    ]}
  ]
}
